From ChEMBL document CHEMBL1250553, “Synthesis, cytotoxicity and liposome preparation of 28-acetylenic betulin derivatives” (Bioorg Med Chem, 2010)
The source made the active and inactive calls. No cut-off for these calls is given here.

Columns and labels:
A549 [1] = test: Cytotoxicity against human A549 cells after 96 hrs by sulforhodamine B assay; assay type: functional, cell-based; conditions: A549, 96 h
In short: (§1)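 Human tumour cell lines in 96-well plates, exposed to test compounds for 96 h, then read by colorimetric sulforhodamine B staining. Viable cells are expressed as % of untreated controls. IC50 is taken from dose–response curves, top concentration 30 µM, as the mean of at least three independent experiments (variation generally 10%). Compounds are given as DMSO solutions or as an aqueous liposomal formulation.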

A-431 [2] = test: Cytotoxicity against human A431 cells after 96 hrs by sulforhodamine B assay; assay type: functional, cell-based; conditions: A-431, 96 h; in short: as §1
DLD-1 [3] = test: Cytotoxicity against human DLD1 cells after 96 hrs by sulforhodamine B assay; assay type: functional, cell-based; conditions: DLD-1, 96 h; in short: as §1
[4] = Cytotoxicity against human 518A2 cells after 96 hrs by sulforhodamine B assay; assay type: functional, cell-based; conditions: 518A2, 96 h; in short: as §1
HCT-116 [5] = test: Cytotoxicity against human HCT116 cells after 96 hrs by sulforhodamine B assay; assay type: functional, cell-based; conditions: HCT-116, 96 h; in short: as §1
8505C [6] = test: Cytotoxicity against human 8505C cells after 96 hrs by sulforhodamine B assay; assay type: functional, cell-based; in short: as §1
[7] = Cytotoxicity against human liposarcoma cells after 96 hrs by sulforhodamine B assay; assay type: functional, cell-based; in short: as §1
SW-1736 [8] = test: Cytotoxicity against human SW1736 cells after 96 hrs by sulforhodamine B assay; assay type: functional, cell-based; conditions: SW-1736, 96 h; in short: as §1
SW480 [9] = test: Cytotoxicity against human SW480 cells after 96 hrs by sulforhodamine B assay; assay type: functional, cell-based; conditions: SW480, 96 h; in short: as §1
HCT-8 [10] = test: Cytotoxicity against human HCT8 cells after 96 hrs by sulforhodamine B assay; assay type: functional, cell-based; conditions: HCT-8, 96 h; in short: as §1
FaDu [11] = test: Cytotoxicity against human FADU cells after 96 hrs by sulforhodamine B assay; assay type: functional, cell-based; in short: as §1
A2780 [12] = test: Cytotoxicity against human A2780 cells after 96 hrs by sulforhodamine B assay; assay type: functional, cell-based; conditions: A2780, 96 h; in short: as §1
HT-29 [13] = test: Cytotoxicity against human HT-29 cells after 96 hrs by sulforhodamine B assay; assay type: functional, cell-based; conditions: HT-29, 96 h; in short: as §1
MCF7 [14] = test: Cytotoxicity against human MCF7 cells after 96 hrs by sulforhodamine B assay; assay type: functional, cell-based; conditions: MCF7, 96 h; in short: as §1
[15] = Cytotoxicity against human A253 cells after 96 hrs by sulforhodamine B assay; assay type: functional, cell-based; conditions: A253, 96 h; in short: as §1
DLD-1 [16] = test: Cytotoxicity against human DLD1 cells at 30 uM after 96 hrs by sulforhodamine B assay; assay type: functional, cell-based
In short: (§2)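 Growth inhibition at the highest tested concentration, 30 µM, after 96 h exposure in 96-well plates. Read by SRB staining as % viable cells relative to untreated controls, from at least three independent experiments.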

A253 = test: Cytotoxicity against human A253 cells at 30 uM after 96 hrs by sulforhodamine B assay; assay type: functional, cell-based; in short: as §2
518A2 = test: Cytotoxicity against human 518A2 cells at 30 uM after 96 hrs by sulforhodamine B assay; assay type: functional, cell-based; in short: as §2
HCT-116 [17] = test: Cytotoxicity against human HCT116 cells at 30 uM after 96 hrs by sulforhodamine B assay; assay type: functional, cell-based; in short: as §2
SW480 [18] = test: Cytotoxicity against human SW480 cells at 30 uM after 96 hrs by sulforhodamine B assay; assay type: functional, cell-based; in short: as §2
A2780 [19] = test: Cytotoxicity against human A2780 cells at 30 uM after 96 hrs by sulforhodamine B assay; assay type: functional, cell-based; in short: as §2
SW-1736 [20] = test: Cytotoxicity against human SW1736 cells at 30 uM after 96 hrs by sulforhodamine B assay; assay type: functional, cell-based; in short: as §2
HT-29 [21] = test: Cytotoxicity against human HT-29 cells at 30 uM after 96 hrs by sulforhodamine B assay; assay type: functional, cell-based; in short: as §2
FaDu [22] = test: Cytotoxicity against human FADU cells at 30 uM after 96 hrs by sulforhodamine B assay; assay type: functional, cell-based; in short: as §2
8505C [23] = test: Cytotoxicity against human 8505C cells at 30 uM after 96 hrs by sulforhodamine B assay; assay type: functional, cell-based; in short: as §2
Homo sapiens = species: Homo sapiens; test: Cytotoxicity against human liposarcoma cells at 30 uM after 96 hrs by sulforhodamine B assay; assay type: functional, cell-based; in short: as §2
HCT-8 [24] = test: Cytotoxicity against human HCT8 cells at 30 uM after 96 hrs by sulforhodamine B assay; assay type: functional, cell-based; in short: as §2
MCF7 [25] = test: Cytotoxicity against human MCF7 cells at 30 uM after 96 hrs by sulforhodamine B assay; assay type: functional, cell-based; in short: as §2
A549 [26] = test: Cytotoxicity against human A549 cells at 30 uM after 96 hrs by sulforhodamine B assay; assay type: functional, cell-based; in short: as §2
A-431 [27] = test: Cytotoxicity against human A431 cells at 30 uM after 96 hrs by sulforhodamine B assay; assay type: functional, cell-based; in short: as §2
A2780 (Homo sapiens) = test: Induction of apoptosis in human A2780 cells assessed as floating cells at IC90 concentration after 24 hrs by Trypan blue exclusion test
SW480 (Homo sapiens) = test: Induction of apoptosis in human SW480 cells assessed as DNA ladder formation at IC90 concentration after 24 hrs by DNA gel electrophoresis analysis
A2780 [28] = test: Induction of apoptosis in human A2780 cells assessed as floating cells at IC90 concentration after 24 hrs by Trypan blue exclusion test; assay type: functional, cell-based
In short: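 A2780 ovarian cancer cells treated for 24 h. Floating cells are collected and scored by trypan-blue exclusion: apoptotic cells exclude the dye, necrotic cells stain blue.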

SW480 [29] = test: Induction of apoptosis in human SW480 cells assessed as DNA ladder formation at IC90 concentration after 24 hrs by DNA gel electrophoresis analysis; assay type: functional, cell-based
In short: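 SW480 colon cancer cells treated for 24 h. Floating cells are collected, and DNA is analysed by gel electrophoresis for endonuclease-generated fragment laddering.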

C=C(C)[C@@H]1CC[C@]2([C@H](O)/C=C\CO)CC[C@]3(C)[C@H](CC[C@@H]4[C@@]5(C)CC[C@H](OC(C)=O)C(C)(C)[C@@H]5CC[C@]43C)[C@@H]12
IC50 (A549 [1]): 12.8 µM | IC50 (A-431 [2]): 12.4 µM | IC50 (DLD-1 [3]): 12.3 µM | IC50 [4]: 20.4 µM | IC50 (HCT-116 [5]): 10.5 µM | IC50 (8505C [6]): 17.8 µM | IC50 [7]: 18.5 µM | IC50 (SW-1736 [8]): 9 µM | IC50 (SW480 [9]): 17.9 µM | IC50 (HCT-8 [10]): 10.1 µM | IC50 (FaDu [11]): 10.7 µM | IC50 (A2780 [12]): 12.6 µM | IC50 (HT-29 [13]): 15.9 µM | IC50 (MCF7 [14]): 19.4 µM | IC50 [15]: 14.8 µM

C=C(C)[C@@H]1CC[C@]2([C@H](O)C#CCO)CC[C@]3(C)[C@H](CC[C@@H]4[C@@]5(C)CC[C@H](OC(C)=O)C(C)(C)[C@@H]5CC[C@]43C)[C@@H]12
IC50 (A549 [1]): 11.9 µM | IC50 (A-431 [2]): 10.5 µM | IC50 [4]: 11.9 µM | IC50 (HCT-116 [5]): 11.3 µM | IC50 (8505C [6]): 8.4 µM | IC50 [7]: 11.4 µM | IC50 (SW-1736 [8]): 11.5 µM | IC50 (SW480 [9]): 6.9 µM | IC50 (HCT-8 [10]): 11.6 µM | IC50 (FaDu [11]): 11.2 µM | IC50 (A2780 [12]): 10.4 µM | IC50 (HT-29 [13]): 11.6 µM | inhibition (DLD-1 [16]): inactive | IC50 (MCF7 [14]): 9.9 µM | IC50 [15]: 10.3 µM

C=C(C)[C@@H]1CC[C@]2([C@H](O)c3c(C(=O)OCC)n[nH]c3C(=O)OC)CC[C@]3(C)[C@H](CC[C@@H]4[C@@]5(C)CC[C@H](OC(C)=O)C(C)(C)[C@@H]5CC[C@]43C)[C@@H]12
IC50 (A549 [1]): 18.2 µM | IC50 (A-431 [2]): 11.7 µM | IC50 [4]: 16.4 µM | IC50 (HCT-116 [5]): 14 µM | IC50 (8505C [6]): 12 µM | IC50 [7]: 14 µM | IC50 (SW-1736 [8]): 19.2 µM | IC50 (SW480 [9]): 11.4 µM | IC50 (HCT-8 [10]): 13.4 µM | IC50 (FaDu [11]): 13.9 µM | IC50 (A2780 [12]): 13.2 µM | IC50 (HT-29 [13]): 17 µM | inhibition (DLD-1 [16]): inactive | IC50 (MCF7 [14]): 11.3 µM | IC50 [15]: 13.2 µM

C=C(C)[C@@H]1CC[C@]2(C(=O)C#CC(=O)OC)CC[C@]3(C)[C@H](CC[C@@H]4[C@@]5(C)CC[C@H](OC(C)=O)C(C)(C)[C@@H]5CC[C@]43C)[C@@H]12
inhibition (A253): inactive | inhibition (518A2): inactive | inhibition (HCT-116 [17]): inactive | inhibition (SW480 [18]): inactive | inhibition (A2780 [19]): inactive | inhibition (SW-1736 [20]): inactive | inhibition (HT-29 [21]): inactive | inhibition (FaDu [22]): inactive | inhibition (DLD-1 [16]): inactive | inhibition (8505C [23]): inactive | inhibition (Homo sapiens): inactive | inhibition (HCT-8 [24]): inactive | inhibition (MCF7 [25]): inactive | inhibition (A549 [26]): inactive | inhibition (A-431 [27]): inactive

C=C(C)[C@@H]1CC[C@]2([C@H](O)C#CC(=O)OC)CC[C@]3(C)[C@H](CC[C@@H]4[C@@]5(C)CC[C@H](OC(C)=O)C(C)(C)[C@@H]5CC[C@]43C)[C@@H]12
IC50 [4]: 5.9 µM | IC50 [7]: 4.2 µM | Activity (A2780 (Homo sapiens)): Active | Activity (SW480 (Homo sapiens)): Active | Activity (A2780 [28]): Active | Activity (SW480 [29]): Active | IC50 [15]: 2.7 µM

C=C(C)[C@@H]1CC[C@]2([C@H](O)C#Cc3ccccc3)CC[C@]3(C)[C@H](CC[C@@H]4[C@@]5(C)CC[C@H](OC(C)=O)C(C)(C)[C@@H]5CC[C@]43C)[C@@H]12
inhibition (A253): inactive | inhibition (518A2): inactive | inhibition (HCT-116 [17]): inactive | inhibition (SW480 [18]): inactive | inhibition (A2780 [19]): inactive | inhibition (SW-1736 [20]): inactive | inhibition (HT-29 [21]): inactive | inhibition (FaDu [22]): inactive | inhibition (DLD-1 [16]): inactive | inhibition (8505C [23]): inactive | inhibition (Homo sapiens): inactive | inhibition (HCT-8 [24]): inactive | inhibition (MCF7 [25]): inactive | inhibition (A549 [26]): inactive | inhibition (A-431 [27]): inactive
